From ChEMBL document CHEMBL5724801, “EUbOPEN Chemogenomics Library - Multiplex” (2024)
Where “and” joins values, the source holds several entries; their conditions need not be identical. Equal values may be shown once.

How the values were obtained:
U2OS = test: Multiplex assay against U2OS; assay type: toxicity, cell-based; conditions: human
Method in brief: (§1)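 Live cells were stained at seeding with Hoechst33342, BioTracker Green Microtubule Cytoskeleton Dye, MitoTracker Red and Annexin V Alexa Fluor 680. Following compound addition, they were imaged on a CQ1 microscope at 37°C and 5% CO2 and gated by CellPathfinder machine learning into Hoechst high-intensity objects or normal cells, with normal cells split into healthy, pyknosed or fragmented nuclei and pyknosed cells into mitotic or apoptotic. Tubulin, mitochondrial-mass and membrane-permeability phenotypes are per cents of healthy-nucleus cells.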

Fibroblast = test: Multiplex assay against human fibroblast; assay type: toxicity, cell-based; method in brief: as §1
[1] = 12 h, 1 µM, compound concentration 1 uM
[2] = 12 h, 10 µM, compound concentration 10 uM
[3] = 24 h, 1 µM, compound concentration 1 uM
[4] = 24 h, 10 µM, compound concentration 10 uM
[5] = 48 h, 1 µM, compound concentration 1 uM
[6] = 48 h, 10 µM, compound concentration 10 uM

C=CC(=O)N1CCC[C@@H](n2nc(C(=O)Nc3ccc(CC(=O)N(C)C)c(C)c3C)c3c(N)ncnc32)C1
Population Apoptotic (%) (U2OS; [1]): 31.58% and 48.15%
Population Fragmented Nuclei (%) (U2OS; [1]): 2.15% and 3.28%
Population Healthy Nuclei (%) (U2OS; [1]): 88.76% and 81.97%
Population Hoechst High Intensity Objects (%) (U2OS; [1]): 0%
Population Membrane Permeable-Phenotype (%) (U2OS; [1]): 1.08% and 0.67%
Population Mitochondria Different-Phenotype (%) (U2OS; [1]): 0.54% and 8.67%
Population Mitotic Cells (%) (U2OS; [1]): 68.42% and 51.85%
Population Normal (%) (U2OS; [1]): 100%
Population Pyknosed Nuclei (%) (U2OS; [1]): 9.09% and 14.75%
Population Tubulin-Different-Phenotype (%) (U2OS; [1]): 1.08% and 0%
Total Cell Count (U2OS; [1]): 418 and 183
Population Apoptotic (%) (U2OS; [2]): 42.86% and 45.45%
Population Fragmented Nuclei (%) (U2OS; [2]): 1.65% and 3.24%
Population Healthy Nuclei (%) (U2OS; [2]): 88.47% and 84.86%
Population Hoechst High Intensity Objects (%) (U2OS; [2]): 0.23% and 0%
Population Mitotic Cells (%) (U2OS; [2]): 57.14% and 54.55%
Population Normal (%) (U2OS; [2]): 99.77% and 100%
Population Pyknosed Nuclei (%) (U2OS; [2]): 9.88% and 11.89%
Population Tubulin-Different-Phenotype (%) (U2OS; [2]): 0.27% and 3.82%
Total Cell Count (U2OS; [2]): 426 and 185
Population Apoptotic (%) (U2OS; [3]): 37.21% and 57.14%
Population Fragmented Nuclei (%) (U2OS; [3]): 1.84% and 1.69%
Population Healthy Nuclei (%) (U2OS; [3]): 90.24% and 83.47%
Population Hoechst High Intensity Objects (%) (U2OS; [3]): 0.18% and 0%
Population Membrane Permeable-Phenotype (%) (U2OS; [3]): 0.41% and 2.54%
Population Mitochondria Different-Phenotype (%) (U2OS; [3]): 0.41% and 6.6%
Population Mitotic Cells (%) (U2OS; [3]): 62.79% and 42.86%
Population Normal (%) (U2OS; [3]): 99.82% and 100%
Population Pyknosed Nuclei (%) (U2OS; [3]): 7.92% and 14.83%
Population Tubulin-Different-Phenotype (%) (U2OS; [3]): 1.02% and 0%
Total Cell Count (U2OS; [3]): 544 and 236
Population Apoptotic (%) (U2OS; [4]): 57.14% and 50%
Population Fragmented Nuclei (%) (U2OS; [4]): 2.56% and 2.27%
Population Healthy Nuclei (%) (U2OS; [4]): 87.18% and 86.82%
Population Hoechst High Intensity Objects (%) (U2OS; [4]): 0%
Population Membrane Permeable-Phenotype (%) (U2OS; [4]): 1.47% and 8.38%
Population Mitotic Cells (%) (U2OS; [4]): 42.86% and 50%
Population Normal (%) (U2OS; [4]): 100%
Population Pyknosed Nuclei (%) (U2OS; [4]): 10.26% and 10.91%
Population Tubulin-Different-Phenotype (%) (U2OS; [4]): 0.84% and 2.62%
Total Cell Count (U2OS; [4]): 546 and 220
Population Apoptotic (%) (U2OS; [5]): 38.38% and 67.35%
Population Fragmented Nuclei (%) (U2OS; [5]): 2.8% and 4.6%
Population Healthy Nuclei (%) (U2OS; [5]): 87.64% and 82.86%
Population Hoechst High Intensity Objects (%) (U2OS; [5]): 0%
Population Membrane Permeable-Phenotype (%) (U2OS; [5]): 0.66% and 2.16%
Population Mitochondria Different-Phenotype (%) (U2OS; [5]): 0.11% and 7.41%
Population Mitotic Cells (%) (U2OS; [5]): 61.62% and 32.65%
Population Normal (%) (U2OS; [5]): 100%
Population Pyknosed Nuclei (%) (U2OS; [5]): 9.56% and 12.53%
Population Tubulin-Different-Phenotype (%) (U2OS; [5]): 0.66% and 0.31%
Total Cell Count (U2OS; [5]): 1036 and 391
Population Apoptotic (%) (U2OS; [6]): 50.48% and 54.35%
Population Fragmented Nuclei (%) (U2OS; [6]): 1.98% and 2.5%
Population Healthy Nuclei (%) (U2OS; [6]): 87.11% and 83.12%
Population Hoechst High Intensity Objects (%) (U2OS; [6]): 0.1% and 0.31%
Population Membrane Permeable-Phenotype (%) (U2OS; [6]): 1.07% and 3.01%
Population Mitochondria Different-Phenotype (%) (U2OS; [6]): 0.12% and 6.02%
Population Mitotic Cells (%) (U2OS; [6]): 49.52% and 45.65%
Population Normal (%) (U2OS; [6]): 99.9% and 99.69%
Population Pyknosed Nuclei (%) (U2OS; [6]): 10.91% and 14.37%
Population Tubulin-Different-Phenotype (%) (U2OS; [6]): 0.95% and 1.5%
Total Cell Count (U2OS; [6]): 963 and 321
Population Fragmented Nuclei (%) (Fibroblast; [1]): 10.1% and 3.17%
Population Healthy Nuclei (%) (Fibroblast; [1]): 56.73% and 73.02%
Population Hoechst High Intensity Objects (%) (Fibroblast; [1]): 0%
Population Membrane Permeable-Phenotype (%) (Fibroblast; [1]): 1.69% and 0.72%
Population Mitochondria Different-Phenotype (%) (Fibroblast; [1]): 9.32% and 5.8%
Population Mitotic Cells (%) (Fibroblast; [1]): 97.1% and 80%
Population Normal (%) (Fibroblast; [1]): 100%
Population Pyknosed Nuclei (%) (Fibroblast; [1]): 33.17% and 23.81%
Population Tubulin-Different-Phenotype (%) (Fibroblast; [1]): 14.41% and 5.8%
Total Cell Count (Fibroblast; [1]): 208 and 189
Population Apoptotic (%) (Fibroblast; [2]): 5.56% and 8.57%
Population Fragmented Nuclei (%) (Fibroblast; [2]): 8.2% and 7.93%
Population Healthy Nuclei (%) (Fibroblast; [2]): 62.3% and 70.73%
Population Hoechst High Intensity Objects (%) (Fibroblast; [2]): 0%
Population Membrane Permeable-Phenotype (%) (Fibroblast; [2]): 9.65% and 7.76%
Population Mitochondria Different-Phenotype (%) (Fibroblast; [2]): 11.4% and 13.79%
Population Mitotic Cells (%) (Fibroblast; [2]): 94.44% and 91.43%
Population Normal (%) (Fibroblast; [2]): 100%
Population Pyknosed Nuclei (%) (Fibroblast; [2]): 29.51% and 21.34%
Population Tubulin-Different-Phenotype (%) (Fibroblast; [2]): 21.93% and 32.76%
Total Cell Count (Fibroblast; [2]): 183 and 164
Population Apoptotic (%) (Fibroblast; [3]): 18.18% and 16.67%
Population Fragmented Nuclei (%) (Fibroblast; [3]): 12.88% and 6.53%
Population Healthy Nuclei (%) (Fibroblast; [3]): 68.24% and 78.39%
Population Hoechst High Intensity Objects (%) (Fibroblast; [3]): 0%
Population Membrane Permeable-Phenotype (%) (Fibroblast; [3]): 3.77% and 2.56%
Population Mitochondria Different-Phenotype (%) (Fibroblast; [3]): 7.55% and 8.33%
Population Mitotic Cells (%) (Fibroblast; [3]): 81.82% and 83.33%
Population Normal (%) (Fibroblast; [3]): 100%
Population Pyknosed Nuclei (%) (Fibroblast; [3]): 18.88% and 15.08%
Population Tubulin-Different-Phenotype (%) (Fibroblast; [3]): 13.21% and 10.26%
Total Cell Count (Fibroblast; [3]): 233 and 199
Population Fragmented Nuclei (%) (Fibroblast; [4]): 12.56% and 7.73%
Population Healthy Nuclei (%) (Fibroblast; [4]): 67.34% and 70.72%
Population Hoechst High Intensity Objects (%) (Fibroblast; [4]): 0%
Population Membrane Permeable-Phenotype (%) (Fibroblast; [4]): 8.96% and 3.12%
Population Mitochondria Different-Phenotype (%) (Fibroblast; [4]): 9.7% and 14.06%
Population Mitotic Cells (%) (Fibroblast; [4]): 95% and 84.62%
Population Normal (%) (Fibroblast; [4]): 100%
Population Pyknosed Nuclei (%) (Fibroblast; [4]): 20.1% and 21.55%
Population Tubulin-Different-Phenotype (%) (Fibroblast; [4]): 23.13% and 33.59%
Total Cell Count (Fibroblast; [4]): 199 and 181
Population Apoptotic (%) (Fibroblast; [5]): 13.79% and 22.22%
Population Fragmented Nuclei (%) (Fibroblast; [5]): 7.48% and 7.76%
Population Healthy Nuclei (%) (Fibroblast; [5]): 81.1% and 84.02%
Population Hoechst High Intensity Objects (%) (Fibroblast; [5]): 0%
Population Membrane Permeable-Phenotype (%) (Fibroblast; [5]): 0.97% and 1.63%
Population Mitotic Cells (%) (Fibroblast; [5]): 86.21% and 77.78%
Population Normal (%) (Fibroblast; [5]): 100%
Population Pyknosed Nuclei (%) (Fibroblast; [5]): 11.42% and 8.22%
Population Tubulin-Different-Phenotype (%) (Fibroblast; [5]): 5.34% and 12.5%
Total Cell Count (Fibroblast; [5]): 254 and 219
Population Apoptotic (%) (Fibroblast; [6]): 22.22% and 18.75%
Population Fragmented Nuclei (%) (Fibroblast; [6]): 7.14% and 11.46%
Population Healthy Nuclei (%) (Fibroblast; [6]): 84.29% and 80.21%
Population Hoechst High Intensity Objects (%) (Fibroblast; [6]): 0%
Population Membrane Permeable-Phenotype (%) (Fibroblast; [6]): 3.39% and 5.84%
Population Mitochondria Different-Phenotype (%) (Fibroblast; [6]): 12.99% and 3.9%
Population Mitotic Cells (%) (Fibroblast; [6]): 77.78% and 81.25%
Population Normal (%) (Fibroblast; [6]): 100%
Population Pyknosed Nuclei (%) (Fibroblast; [6]): 8.57% and 8.33%
Population Tubulin-Different-Phenotype (%) (Fibroblast; [6]): 19.21% and 29.22%
Total Cell Count (Fibroblast; [6]): 210 and 192
